This passage reports inhibition and fold change (FC) results from ChEMBL document CHEMBL5653631, “A Potent and Selective ULK1 Inhibitor Suppresses Autophagy and Sensitizes Cancer Cells to Nutrient Stress” (iScience, 2018).

The structures appear in SMILES notation.

In assay [1] the target is Dual specificity tyrosine-phosphorylation-regulated kinase 1A (Homo sapiens) (UniProt Q13627). Description: Inhibition of human recombinant DYRK1A at 40 nM in presence of ATP by radiometric assay relative to control.
Assay [2] addresses Tau-tubulin kinase 1 (Homo sapiens) (UniProt Q5TCY1). Kind of assay: Inhibition of human recombinant TTBK1 at 40 nM in presence of ATP by radiometric assay relative to control.
In assay [3] the target is Proto-oncogene tyrosine-protein kinase ROS (Homo sapiens) (UniProt P08922). Kind of assay: Inhibition of human recombinant ROS at 40 nM in presence of ATP by radiometric assay relative to control.
For assay [4], the target named is Tyrosine-protein kinase JAK2 (Homo sapiens) (UniProt O60674). Description: Inhibition of human recombinant JAK2 at 40 nM in presence of ATP by radiometric assay relative to control.
For assay [5], the target named is Serine/threonine-protein kinase ATR (Homo sapiens) (UniProt Q13535). Kind of assay: Inhibition of human recombinant ATR at 40 nM related to control ULK1. In outline:
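Radiometric activity assays in a panel of 327 human recombinant kinases, each run in duplicate at one inhibitor concentration. Activity remaining is expressed as percent of vehicle control, and percent inhibition is calculated as 100% minus percent activity remaining.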

Assay [6] deals with Mitogen-activated protein kinase kinase kinase kinase 1 (Homo sapiens) (UniProt Q92918). Description: Inhibition of human recombinant HPK1 at 40 nM in presence of ATP by radiometric assay relative to control.
Assay [7] deals with T1, Aurora kinase A (Homo sapiens) (UniProt O14965).
T1 sequence (whole entry): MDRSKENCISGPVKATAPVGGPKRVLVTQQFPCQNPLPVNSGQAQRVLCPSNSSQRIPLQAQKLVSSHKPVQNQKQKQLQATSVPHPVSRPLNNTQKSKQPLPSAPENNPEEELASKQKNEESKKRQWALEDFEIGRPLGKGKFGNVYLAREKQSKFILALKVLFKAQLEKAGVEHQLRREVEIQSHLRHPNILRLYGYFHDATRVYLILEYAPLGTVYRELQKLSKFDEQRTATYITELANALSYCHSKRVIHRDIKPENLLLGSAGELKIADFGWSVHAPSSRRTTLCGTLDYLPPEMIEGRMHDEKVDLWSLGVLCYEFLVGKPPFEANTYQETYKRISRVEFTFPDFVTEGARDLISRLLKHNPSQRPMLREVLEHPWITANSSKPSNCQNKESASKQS
Kind of assay: Inhibition of human recombinant AurA at 40 nM in presence of ATP by radiometric assay relative to control. A digest of the protocol:
(§1)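 Panel of 327 recombinant human kinases, each assayed in vitro by radiometric activity assay in duplicate at a single inhibitor concentration per compound, chosen with reference to its ULK1 inhibition. Activity remaining was expressed as percent of vehicle control, and percent inhibition was calculated as 100 minus percent activity remaining.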

Assay [8] has as its target Calcium/calmodulin-dependent protein kinase type II subunit delta (Homo sapiens) (UniProt Q13557). Kind of assay: Inhibition of human recombinant CaMK2d at 500 nM in presence of ATP by radiometric assay relative to control.
Assay [9] has as its target Serine/threonine-protein kinase 32C (Homo sapiens) (UniProt Q86UX6). Description: Inhibition of human recombinant YANK3 at 500 nM related to control ULK1.
Assay [10] has as its target Mitogen-activated protein kinase 11 (Homo sapiens) (UniProt Q15759). Kind of assay: Inhibition of human recombinant p38beta at 500 nM in presence of ATP by radiometric assay relative to control.
Assay [11] concerns the target 3-phosphoinositide-dependent protein kinase 1 (Homo sapiens) (UniProt O15530). Kind of assay: Inhibition of human recombinant PDK1 at 500 nM in presence of ATP by radiometric assay relative to control.
In assay [12] the target is G protein-coupled receptor kinase 6 (Homo sapiens) (UniProt P43250). Kind of assay: Inhibition of human recombinant GPRK6 at 500 nM in presence of ATP by radiometric assay relative to control.
G protein-coupled receptor kinase 6 (Homo sapiens), sequence (P43250 whole entry, looked up): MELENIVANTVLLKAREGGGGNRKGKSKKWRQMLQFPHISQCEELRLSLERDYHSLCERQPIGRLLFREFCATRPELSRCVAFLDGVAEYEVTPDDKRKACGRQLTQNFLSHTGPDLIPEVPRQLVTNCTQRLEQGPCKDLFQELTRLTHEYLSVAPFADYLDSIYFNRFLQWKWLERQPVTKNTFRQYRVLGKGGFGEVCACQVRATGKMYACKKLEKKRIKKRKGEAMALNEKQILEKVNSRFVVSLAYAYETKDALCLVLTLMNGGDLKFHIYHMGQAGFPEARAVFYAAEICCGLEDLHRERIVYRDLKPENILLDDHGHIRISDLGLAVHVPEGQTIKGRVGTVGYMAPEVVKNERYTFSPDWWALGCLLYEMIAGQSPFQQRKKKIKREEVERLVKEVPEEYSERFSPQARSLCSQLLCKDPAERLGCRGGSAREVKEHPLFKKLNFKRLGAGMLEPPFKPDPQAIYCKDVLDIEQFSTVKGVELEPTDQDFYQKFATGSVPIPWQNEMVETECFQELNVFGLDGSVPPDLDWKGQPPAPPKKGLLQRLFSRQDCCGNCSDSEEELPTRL
For assay [13], the target named is Mitogen-activated protein kinase kinase kinase kinase 4 (Homo sapiens) (UniProt O95819). Kind of assay: Inhibition of human recombinant HGK at 500 nM in presence of ATP by radiometric assay relative to control.
The target of assay [14] is Tyrosine-protein kinase Fes/Fps (Homo sapiens) (UniProt P07332). Description: Inhibition of human recombinant FES at 500 nM in presence of ATP by radiometric assay relative to control.
Tyrosine-protein kinase Fes/Fps (Homo sapiens), sequence (P07332 whole entry): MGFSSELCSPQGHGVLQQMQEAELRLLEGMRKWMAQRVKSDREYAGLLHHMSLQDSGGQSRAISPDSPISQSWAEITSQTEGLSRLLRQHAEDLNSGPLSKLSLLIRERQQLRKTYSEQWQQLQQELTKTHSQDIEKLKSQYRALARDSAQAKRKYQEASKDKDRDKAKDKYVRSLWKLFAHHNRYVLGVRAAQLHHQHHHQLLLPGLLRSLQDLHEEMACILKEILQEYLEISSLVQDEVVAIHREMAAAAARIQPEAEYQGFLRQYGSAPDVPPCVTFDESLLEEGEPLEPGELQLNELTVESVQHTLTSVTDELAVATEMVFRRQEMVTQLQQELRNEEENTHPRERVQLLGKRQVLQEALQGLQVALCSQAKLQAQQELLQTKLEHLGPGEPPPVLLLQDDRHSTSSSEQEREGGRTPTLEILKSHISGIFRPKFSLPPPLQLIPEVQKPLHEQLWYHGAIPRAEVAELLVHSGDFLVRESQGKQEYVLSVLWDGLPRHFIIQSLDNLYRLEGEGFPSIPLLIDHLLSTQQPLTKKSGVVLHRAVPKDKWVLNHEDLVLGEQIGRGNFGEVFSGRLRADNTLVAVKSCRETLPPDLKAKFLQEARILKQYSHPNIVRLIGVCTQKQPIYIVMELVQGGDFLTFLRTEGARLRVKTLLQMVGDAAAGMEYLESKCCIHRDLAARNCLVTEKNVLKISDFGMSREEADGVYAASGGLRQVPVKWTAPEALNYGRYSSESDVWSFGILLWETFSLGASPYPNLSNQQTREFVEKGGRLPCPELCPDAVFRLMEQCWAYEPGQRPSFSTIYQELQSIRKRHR
The target of assay [15] is Protein kinase C delta type (Homo sapiens) (UniProt Q05655). Description: Inhibition of human recombinant PKCd at 500 nM in presence of ATP by radiometric assay relative to control.
For assay [16], the target named is T2, Receptor-interacting serine/threonine-protein kinase 1 (Homo sapiens) (UniProt Q13546).
T2 sequence (whole entry): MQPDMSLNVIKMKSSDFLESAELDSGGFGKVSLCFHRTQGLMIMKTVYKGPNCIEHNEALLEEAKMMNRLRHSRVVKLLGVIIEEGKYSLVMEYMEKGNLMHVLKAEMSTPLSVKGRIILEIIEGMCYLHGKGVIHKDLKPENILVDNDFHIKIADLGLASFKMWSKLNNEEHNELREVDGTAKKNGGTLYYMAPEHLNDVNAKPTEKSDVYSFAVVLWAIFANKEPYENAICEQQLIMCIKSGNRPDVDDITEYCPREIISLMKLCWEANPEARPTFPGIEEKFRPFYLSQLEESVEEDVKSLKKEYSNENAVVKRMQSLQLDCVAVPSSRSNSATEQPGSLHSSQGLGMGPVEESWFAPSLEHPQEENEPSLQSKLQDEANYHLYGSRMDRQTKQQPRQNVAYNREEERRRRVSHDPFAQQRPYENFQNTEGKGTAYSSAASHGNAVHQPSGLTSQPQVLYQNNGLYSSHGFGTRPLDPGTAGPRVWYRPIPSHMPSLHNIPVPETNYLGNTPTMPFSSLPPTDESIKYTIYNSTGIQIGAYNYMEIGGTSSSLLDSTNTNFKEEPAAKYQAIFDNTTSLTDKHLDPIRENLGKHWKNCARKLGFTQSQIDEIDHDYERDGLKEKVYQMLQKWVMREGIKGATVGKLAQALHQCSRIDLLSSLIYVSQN
Description: Inhibition of human recombinant RIPK1 at 500 nM related to control ULK1.

Assay [17] concerns the target Calcium/calmodulin-dependent protein kinase type II subunit gamma (Homo sapiens) (UniProt Q13555). Kind of assay: Inhibition of human recombinant CaMK2g at 500 nM related to control ULK1.
For the next assay, the species on record is Homo sapiens. Description: Inhibition of human recombinant ABL at 500 nM related to control ULK1.
The target of assay [18] is Cyclin-dependent kinase 18 (Homo sapiens) (UniProt Q07002). Description: Inhibition of human recombinant PCTAIRE3 at 500 nM related to control ULK1.
Cyclin-dependent kinase 18 (Homo sapiens), sequence (Q07002 whole entry): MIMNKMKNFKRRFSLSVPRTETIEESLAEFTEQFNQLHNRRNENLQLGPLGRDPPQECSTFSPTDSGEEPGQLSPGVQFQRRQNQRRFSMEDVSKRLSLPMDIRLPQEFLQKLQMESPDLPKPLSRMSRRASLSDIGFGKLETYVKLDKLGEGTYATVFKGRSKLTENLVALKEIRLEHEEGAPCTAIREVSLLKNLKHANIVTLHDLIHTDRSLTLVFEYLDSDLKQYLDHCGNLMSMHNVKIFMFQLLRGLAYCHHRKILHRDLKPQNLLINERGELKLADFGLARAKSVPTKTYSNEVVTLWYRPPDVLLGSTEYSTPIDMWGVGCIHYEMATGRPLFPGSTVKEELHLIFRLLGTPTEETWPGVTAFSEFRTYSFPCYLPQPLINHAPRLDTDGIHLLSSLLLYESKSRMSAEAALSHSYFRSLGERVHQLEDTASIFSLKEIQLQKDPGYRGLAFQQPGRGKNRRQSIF
Assay [19] deals with Macrophage-stimulating protein receptor (Homo sapiens) (UniProt Q04912). Description: Inhibition of human recombinant RON at 500 nM related to control ULK1.
Macrophage-stimulating protein receptor (Homo sapiens), sequence (Q04912 25-304 limits assumed): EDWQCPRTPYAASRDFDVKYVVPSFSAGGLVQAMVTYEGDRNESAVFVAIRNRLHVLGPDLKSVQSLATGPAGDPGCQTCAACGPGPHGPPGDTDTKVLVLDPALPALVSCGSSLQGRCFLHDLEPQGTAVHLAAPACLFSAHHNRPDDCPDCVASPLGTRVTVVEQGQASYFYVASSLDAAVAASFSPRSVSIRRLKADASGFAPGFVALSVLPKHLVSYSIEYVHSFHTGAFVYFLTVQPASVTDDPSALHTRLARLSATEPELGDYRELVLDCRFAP
Macrophage-stimulating protein receptor (Homo sapiens), sequence (Q04912 310-1400 limits assumed): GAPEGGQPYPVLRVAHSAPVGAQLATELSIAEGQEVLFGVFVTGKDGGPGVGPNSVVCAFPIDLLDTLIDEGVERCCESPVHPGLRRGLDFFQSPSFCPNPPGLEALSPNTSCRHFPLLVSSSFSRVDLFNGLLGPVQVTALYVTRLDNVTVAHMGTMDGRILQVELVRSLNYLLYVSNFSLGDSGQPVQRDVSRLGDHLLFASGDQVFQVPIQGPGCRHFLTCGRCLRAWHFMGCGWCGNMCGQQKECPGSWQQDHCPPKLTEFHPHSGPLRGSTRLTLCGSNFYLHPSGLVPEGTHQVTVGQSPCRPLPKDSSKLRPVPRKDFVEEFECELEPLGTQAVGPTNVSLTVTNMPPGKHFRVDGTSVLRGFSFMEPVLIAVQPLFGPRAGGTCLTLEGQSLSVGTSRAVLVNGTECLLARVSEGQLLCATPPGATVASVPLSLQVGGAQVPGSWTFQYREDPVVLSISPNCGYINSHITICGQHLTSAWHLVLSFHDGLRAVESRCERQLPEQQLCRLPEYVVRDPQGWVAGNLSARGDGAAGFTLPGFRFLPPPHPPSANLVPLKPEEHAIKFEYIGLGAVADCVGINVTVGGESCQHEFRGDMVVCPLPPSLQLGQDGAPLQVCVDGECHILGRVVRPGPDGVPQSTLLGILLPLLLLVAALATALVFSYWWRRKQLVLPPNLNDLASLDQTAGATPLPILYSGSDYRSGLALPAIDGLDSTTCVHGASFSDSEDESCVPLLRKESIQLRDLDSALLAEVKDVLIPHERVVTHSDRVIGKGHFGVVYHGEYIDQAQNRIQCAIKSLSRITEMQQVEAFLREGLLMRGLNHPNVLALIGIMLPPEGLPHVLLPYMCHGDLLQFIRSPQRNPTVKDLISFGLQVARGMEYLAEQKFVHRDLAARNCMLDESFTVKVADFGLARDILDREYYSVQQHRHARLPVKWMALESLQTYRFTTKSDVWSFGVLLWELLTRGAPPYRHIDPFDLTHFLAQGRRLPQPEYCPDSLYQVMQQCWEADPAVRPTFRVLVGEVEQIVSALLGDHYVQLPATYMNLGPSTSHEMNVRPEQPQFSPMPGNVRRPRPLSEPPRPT
For assay [20], the target named is Tyrosine-protein kinase receptor UFO (Homo sapiens) (UniProt P30530). Description: Inhibition of human recombinant AXL at 15 nM in presence of ATP by radiometric assay relative to control. A digest of the protocol:
as §1

The term inhibition denotes the change of the read-out against control, counted positive when it falls.

3-phosphoinositide-dependent protein kinase 1 (Homo sapiens), sequence (O15530 whole entry, looked up): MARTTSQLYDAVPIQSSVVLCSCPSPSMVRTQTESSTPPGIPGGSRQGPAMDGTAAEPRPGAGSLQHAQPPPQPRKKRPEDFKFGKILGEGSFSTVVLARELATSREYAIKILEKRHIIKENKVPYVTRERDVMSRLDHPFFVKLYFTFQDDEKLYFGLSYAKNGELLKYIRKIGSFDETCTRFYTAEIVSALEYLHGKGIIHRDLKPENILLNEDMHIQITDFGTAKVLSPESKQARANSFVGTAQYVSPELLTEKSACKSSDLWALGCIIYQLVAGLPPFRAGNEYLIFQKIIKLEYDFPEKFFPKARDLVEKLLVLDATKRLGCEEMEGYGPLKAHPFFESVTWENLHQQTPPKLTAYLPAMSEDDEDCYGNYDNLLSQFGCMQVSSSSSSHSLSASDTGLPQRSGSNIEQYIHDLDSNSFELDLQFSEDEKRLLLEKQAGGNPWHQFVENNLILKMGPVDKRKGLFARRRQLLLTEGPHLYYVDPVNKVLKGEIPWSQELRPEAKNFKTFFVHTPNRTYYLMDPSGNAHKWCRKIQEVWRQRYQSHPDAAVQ
Tyrosine-protein kinase receptor UFO (Homo sapiens), sequence (P30530 whole entry): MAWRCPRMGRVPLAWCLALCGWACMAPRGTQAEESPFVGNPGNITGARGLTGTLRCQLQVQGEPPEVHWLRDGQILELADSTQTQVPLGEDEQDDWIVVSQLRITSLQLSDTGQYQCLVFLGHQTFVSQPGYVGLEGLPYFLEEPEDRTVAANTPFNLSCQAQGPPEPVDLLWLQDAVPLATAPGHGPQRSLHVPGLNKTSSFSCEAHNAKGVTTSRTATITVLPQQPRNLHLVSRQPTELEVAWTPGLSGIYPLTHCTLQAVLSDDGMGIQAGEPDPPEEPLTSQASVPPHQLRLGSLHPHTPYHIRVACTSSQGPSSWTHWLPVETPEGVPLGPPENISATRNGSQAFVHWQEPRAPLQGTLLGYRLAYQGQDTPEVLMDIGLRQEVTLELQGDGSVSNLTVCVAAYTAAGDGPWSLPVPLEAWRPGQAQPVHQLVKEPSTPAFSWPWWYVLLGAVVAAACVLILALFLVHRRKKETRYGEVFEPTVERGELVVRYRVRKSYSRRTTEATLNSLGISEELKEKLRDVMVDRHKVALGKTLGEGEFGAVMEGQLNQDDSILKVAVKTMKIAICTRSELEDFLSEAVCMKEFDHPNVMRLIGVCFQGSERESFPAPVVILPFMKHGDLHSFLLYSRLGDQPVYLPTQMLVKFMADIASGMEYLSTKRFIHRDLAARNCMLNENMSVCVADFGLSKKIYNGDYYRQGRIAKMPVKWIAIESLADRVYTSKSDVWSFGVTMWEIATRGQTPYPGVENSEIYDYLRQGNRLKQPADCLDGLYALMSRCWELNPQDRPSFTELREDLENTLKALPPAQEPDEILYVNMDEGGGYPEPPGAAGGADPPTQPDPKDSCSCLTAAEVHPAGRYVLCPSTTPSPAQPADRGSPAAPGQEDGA

For `O=C(N[C@@H](C1CC1)C(F)(F)F)c1cc(-c2cnn3cc(-c4ccc(F)cc4)cnc23)cs1`, the inhibition in assay [1] was determined as 43%; in [2], 0%; in assay [3], 0%; in [4], 0%; in assay [6], 0%; in assay [7] it was 22%. For the same compound, the fold change (FC) in assay [5] is 0.

Take `CNC(=O)c1ccccc1Oc1nc(Nc2cc(OC)c(OC)c(OC)c2)ncc1Br`: the inhibition in assay [8] stood at 9%; in assay [10], 2%; in [11] it was 4%; in [12], 12%; in [13] it was 0%; in assay [14] it was 28%. Besides, in [15], the inhibition was determined as 3%. The fold change (FC) in assay [9] turned out to be 0; in [16], 0.09; in assay [17] it was 0.03; in the assay filed under Homo sapiens, 0.19; in assay [18], 0.27; in assay [19], 0.01.

With `CC(C)[C@H](NC(=O)c1cc(-c2cnn3cc(-c4ccc(OCCN5CCCCC5)cc4)cnc23)cs1)C(F)(F)F`, the inhibition in [20] is 11%.
